Activity calls are given as the source filed them. The calls are words filed in the database; no cut-off is given here.
Tests used:
Mus musculus [1] = assay: Anticonvulsant activity in ip dosed Swiss albino CF1 mouse assessed as protection against maximal electroshock-induced seizures after 0.5 hrs; assay type: functional; details: read-out: MED
In short: (§1)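 Male Swiss albino CF-1 mice, 20–30 g. Compounds were suspended in 0.5% methyl cellulose and given i.p. at 0.01 mL/g, at 30, 100 and 300 mg/kg. MES and sc PTZ seizure tests followed reported procedures at 0.5 h and 4 h post-dose. The value is the minimal dose protecting 50% or more of the animals.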

Mus musculus [2] = assay: Neurotoxicity in Swiss albino CF1 mouse assessed as decrease in locomotor activity at 30 mg/kg, ip after 4 hrs postdose; assay type: toxicity, organism-based; set-up: dose 30 mg/kg, route intraperitoneal; scale not given: the % may be the effect or the level left; details: in vivo
In short: (§2)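 Compounds in 30% PEG 200 were given i.p. at 30 mg/kg to male Swiss albino CF-1 mice. Locomotor activity was scored digitally in an actophotometer for 10 min, 24 h before dosing and again 0.5 h and 4 h after. The value is the % decrease against the pre-treatment score, as mean ± SEM, with Student's t test at p < 0.05.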

Mus musculus [3] = assay: Anticonvulsant activity in ip dosed Swiss albino CF1 mouse assessed as protection against subcutaneous pentylenetetrazole-induced seizures after 0.5 hrs; assay type: functional; details: Swiss albino CF1, 0.5 h, read-out: MED; in short: as §1
Mus musculus [4] = assay: Anticonvulsant activity in ip dosed Swiss albino CF1 mouse assessed as protection against subcutaneous pentylenetetrazole-induced seizures after 4 hrs; assay type: functional; details: Swiss albino CF1, 4 h, read-out: MED; in short: as §1
Mus musculus [5] = assay: Neurotoxicity in Swiss albino CF1 mouse assessed as minimal motor deficit at 30 to 300 mg/kg, ip after 0.5 hrs by rotarod test; assay type: toxicity, organism-based; set-up: dose 30-300 mg/kg, route intraperitoneal; details: in vivo
In short: (§3)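 Mice (male Swiss albino CF-1, groups of 5) were trained on an accelerating rotarod at 10 rpm with a 3.2 cm rod and had to stay on for two consecutive 90 s trials. Trained animals then received 30, 100 or 300 mg/kg i.p. Deficit was inability to stay on the rod for at least 1 min in each of three trials, checked at 0.5 h and 4 h. The value is the minimal dose giving deficit in 50% or more of the animals.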

Mus musculus [6] = assay: Anticonvulsant activity in ip dosed Swiss albino CF1 mouse assessed as protection against maximal electroshock-induced seizures after 4 hrs; assay type: functional; details: read-out: MED; in short: as §1
Mus musculus [7] = assay: Neurotoxicity in Swiss albino CF1 mouse assessed as minimal motor deficit at 30 to 300 mg/kg, ip after 4 hrs by rotarod test; assay type: toxicity, organism-based; set-up: dose 30-300 mg/kg, route intraperitoneal; details: in vivo; in short: as §3
[8] = Octanol-phosphate buffer partition coefficient, log P of the compound at 5 mg after 24 hrs by UV spectroscopic analysis; assay type: physicochemical
In short: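 Octanol/phosphate buffer partition at room temperature. 5 mg of drug was added to 10 mL octanol plus 10 mL buffer and shaken mechanically for 24 h. The mixture was left to equilibrate for 6 h, and the phases were separated and membrane-filtered. Drug in the aqueous phase was quantified by UV spectroscopy.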

Mus musculus [9] = assay: Neurotoxicity in Swiss albino CF1 mouse assessed as decrease in locomotor activity at 30 mg/kg, ip after 0.5 hrs postdose; assay type: toxicity, organism-based; set-up: dose 30 mg/kg, route intraperitoneal; scale not given: the % may be the effect or the level left; details: in vivo; in short: as §2
Mus musculus [10] = assay: Anticonvulsant activity in Swiss albino CF1 mouse assessed as protection against subcutaneous pentylenetetrazole-induced seizures at 30 to 300 mg/kg, ip after 4 hrs postdose; assay type: functional, organism-based; in short: as §1
Mus musculus [11] = assay: Anticonvulsant activity in Swiss albino CF1 mouse assessed as protection against subcutaneous pentylenetetrazole-induced seizures at 30 to 300 mg/kg, ip after 0.5 hrs postdose; assay type: functional, organism-based; in short: as §1
Mus musculus [12] = assay: Neurotoxicity in ip dosed Swiss albino CF1 mouse assessed as minimum dose required to produce minimal motor deficit after 0.5 hrs by rotarod test; assay type: toxicity, organism-based; details: in vivo; in short: as §3
Mus musculus [13] = assay: Neurotoxicity in ip dosed Swiss albino CF1 mouse assessed as minimum dose required to produce minimal motor deficit after 4 hrs by rotarod test; assay type: toxicity, organism-based; details: in vivo; in short: as §3
Mus musculus [14] = assay: Anticonvulsant activity in Swiss albino CF1 mouse assessed as protection against maximal electroshock-induced seizures at 30 to 300 mg/kg, ip after 0.5 hrs postdose; assay type: functional, organism-based; in short: as §1
Mus musculus [15] = assay: Anticonvulsant activity in Swiss albino CF1 mouse assessed as protection against maximal electroshock-induced seizures at 30 to 300 mg/kg, ip after 4 hrs postdose; assay type: functional, organism-based; in short: as §1

Row | Compound | minimal effective dose (Mus musculus [1]) | Activity (Mus musculus [2]) | minimal effective dose (Mus musculus [3]) | minimal effective dose (Mus musculus [4]) | Activity (Mus musculus [5]) | minimal effective dose (Mus musculus [6]) | Activity (Mus musculus [7]) | logP at 24 h [8] | Activity (Mus musculus [9]) | Activity (Mus musculus [10]) | Activity (Mus musculus [11]) | MTC (Mus musculus [12]) | MTC (Mus musculus [13]) | Activity (Mus musculus [14]) | Activity (Mus musculus [15])
1 | COc1ccc(C2SCC(=O)N2NC(=O)CN2C(=O)c3ccccc3C2=O)cc1OC (centres undefined) | 300 mg/kg | 27.95% | 100 mg/kg | 300 mg/kg | Non-toxic | 300 mg/kg | Non-toxic | 2.78 | 20.25% |  |  |  |  |  | 
2 | O=C(CN1C(=O)c2ccccc2C1=O)NN1C(=O)CSC1c1cccnc1 (centres undefined) | 100 mg/kg | 24.01% |  |  | Non-toxic | 300 mg/kg | Non-toxic | 1.25 | 18.03% | inactive | inactive |  |  |  | 
3 | O=C1NC(=O)C(c2ccccc2)(c2ccccc2)N1 [PHENYTOIN] | 30 mg/kg | 18.57% |  |  |  | 30 mg/kg |  |  | 33.9% |  |  | 100 mg/kg | 100 mg/kg |  | 
4 | O=C(CN1C(=O)c2ccccc2C1=O)NN1C(=O)CSC1c1ccc(Cl)cc1 (centres undefined) | 300 mg/kg | 16.13% | 300 mg/kg |  |  | 300 mg/kg | Non-toxic | 3.21 | 50.83% | inactive |  | 300 mg/kg |  |  | 
5 | COc1cc(C2SCC(=O)N2NC(=O)CN2C(=O)c3ccccc3C2=O)ccc1O (centres undefined) | 30 mg/kg | 7.31% | 300 mg/kg | 300 mg/kg | Non-toxic | 100 mg/kg | Non-toxic | 1.31 | 38.13% |  |  |  |  |  | 
6 | O=C(CN1C(=O)c2ccccc2C1=O)NN1C(=O)CSC1c1cccs1 (centres undefined) |  | 71.73% |  |  | Non-toxic | 100 mg/kg |  | 2.15 | 63.04% | inactive | inactive |  | 100 mg/kg | inactive | 
7 | COc1ccc(C2SCC(=O)N2NC(=O)CN2C(=O)c3ccccc3C2=O)cc1 (centres undefined) | 100 mg/kg | 14.93% |  |  |  | 100 mg/kg |  | 1.97 | 3.25% | inactive | inactive | 300 mg/kg | 300 mg/kg |  | 
8 | O=C(CN1C(=O)c2ccccc2C1=O)NN1C(=O)CSC1c1ccccc1 (centres undefined) | 100 mg/kg | 64.26% | 100 mg/kg | 300 mg/kg |  | 100 mg/kg |  | 2.23 | 50% |  |  | 30 mg/kg | 30 mg/kg |  | 
9 | O=C(CN1C(=O)c2ccccc2C1=O)NN1C(=O)CSC1c1c[nH]c2ccccc12 (centres undefined) | 300 mg/kg | 25.84% | 300 mg/kg |  | Non-toxic | 300 mg/kg | Non-toxic | 1.59 | 9.95% | inactive |  |  |  |  | 
10 | O=C(CN1C(=O)c2ccccc2C1=O)NN1C(=O)CSC1c1ccc(Cl)cc1Cl (centres undefined) |  | 25.55% | 100 mg/kg | 100 mg/kg |  | 30 mg/kg | Non-toxic | 2.54 | 63.73% |  |  | 300 mg/kg |  | inactive | 
11 | O=C(CN1C(=O)c2ccccc2C1=O)NN1C(=O)CSC1c1ccco1 (centres undefined) | 100 mg/kg | 11.64% |  |  | Non-toxic |  | Non-toxic | 1.13 | 5.14% | inactive | inactive |  |  |  | inactive
12 | O=C(CN1C(=O)c2ccccc2C1=O)NN1C(=O)CSC1/C=C/c1ccccc1 (centres undefined) | 300 mg/kg | 66.5% | 300 mg/kg |  | Non-toxic | 300 mg/kg | Non-toxic | 3.65 | 5.66% | inactive |  |  |  |  | 
13 | O=C(CN1C(=O)c2ccccc2C1=O)NN1C(=O)CSC1c1c(F)cccc1Cl (centres undefined) | 100 mg/kg | 30.18% | 300 mg/kg | 300 mg/kg | Non-toxic | 100 mg/kg | Non-toxic | 3.79 | 12.01% |  |  |  |  |  | 
14 | CN(C)c1ccc(C2SCC(=O)N2NC(=O)CN2C(=O)c3ccccc3C2=O)cc1 (centres undefined) | 300 mg/kg | 44.08% | 300 mg/kg | 300 mg/kg | Non-toxic | 300 mg/kg | Non-toxic | 2.84 | 9.78% |  |  |  |  |  | 
15 | O=C(CN1C(=O)c2ccccc2C1=O)NN1C(=O)CSC1c1ccc(O)cc1 (centres undefined) | 30 mg/kg | 43.34% |  |  |  | 100 mg/kg |  | 2.4 | 68.37% | inactive | inactive | 300 mg/kg | 300 mg/kg |  | 
16 | CCCC(CCC)C(=O)[O-].[Na+] [VALPROATE SODIUM] |  |  | 300 mg/kg |  | Non-toxic |  | Non-toxic |  |  | inactive |  |  |  |  | 
17 | Cc1ccc(C2SCC(=O)N2NC(=O)CN2C(=O)c3ccccc3C2=O)cc1 (centres undefined) | 30 mg/kg | 68.16% | 100 mg/kg | 300 mg/kg | Non-toxic | 30 mg/kg | Non-toxic | 2.97 | 25.94% |  |  |  |  |  | 
18 | O=C(CN1C(=O)c2ccccc2C1=O)NN1C(=O)CSC1c1ccccc1O (centres undefined) | 100 mg/kg | 36.91% |  |  |  | 100 mg/kg |  | 1.46 | 32.63% | inactive | inactive | 100 mg/kg | 100 mg/kg |  | 

— ChEMBL document CHEMBL1909502, “Design and synthesis of 2-(1, 3-dioxoisoindolin-2-yl)-N-(4-oxo-2-substitutedthiazolidin-3-yl) acetamide derivatives as potential anticonvulsant agents” (Eur J Med Chem, 2011)
